This is an account of results in ChEMBL document CHEMBL1123129, “Hypolipidemic activity of indan-1,3-dione derivatives in rodents” (J Med Chem, 1985).

Data set [1] has as its target Cholesterol 7-alpha-hydroxylase (Cytochrome P450 7A1) (Mus musculus, UniProt Q64505). Briefly: In vivo effect on Cholesterol 7-alpha-hydroxylase activity in CF1 mice after 16 days at 60 mg/kg oral dose. In kind it is functional, organism-based. Details: dose 60 mg/kg, route oral. To be noted: read-out: Control. Put shortly:
(§1)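 CF1 male mice are dosed orally at 10–60 mg/kg per day for 16 days, with 1% CMC as the control vehicle. Liver is homogenized at 10% in 0.25 M sucrose + 0.001 M EDTA, pH 7.2. Enzymes are assayed by literature methods, with Lowry protein. Activity is given as % of control (X ± SD, N = 6), with p from Student's t test.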

In data set [2] the target is T1, 3-hydroxy-3-methylglutaryl-coenzyme A reductase (Mus musculus) (UniProt Q01237).
T1 sequence (whole entry): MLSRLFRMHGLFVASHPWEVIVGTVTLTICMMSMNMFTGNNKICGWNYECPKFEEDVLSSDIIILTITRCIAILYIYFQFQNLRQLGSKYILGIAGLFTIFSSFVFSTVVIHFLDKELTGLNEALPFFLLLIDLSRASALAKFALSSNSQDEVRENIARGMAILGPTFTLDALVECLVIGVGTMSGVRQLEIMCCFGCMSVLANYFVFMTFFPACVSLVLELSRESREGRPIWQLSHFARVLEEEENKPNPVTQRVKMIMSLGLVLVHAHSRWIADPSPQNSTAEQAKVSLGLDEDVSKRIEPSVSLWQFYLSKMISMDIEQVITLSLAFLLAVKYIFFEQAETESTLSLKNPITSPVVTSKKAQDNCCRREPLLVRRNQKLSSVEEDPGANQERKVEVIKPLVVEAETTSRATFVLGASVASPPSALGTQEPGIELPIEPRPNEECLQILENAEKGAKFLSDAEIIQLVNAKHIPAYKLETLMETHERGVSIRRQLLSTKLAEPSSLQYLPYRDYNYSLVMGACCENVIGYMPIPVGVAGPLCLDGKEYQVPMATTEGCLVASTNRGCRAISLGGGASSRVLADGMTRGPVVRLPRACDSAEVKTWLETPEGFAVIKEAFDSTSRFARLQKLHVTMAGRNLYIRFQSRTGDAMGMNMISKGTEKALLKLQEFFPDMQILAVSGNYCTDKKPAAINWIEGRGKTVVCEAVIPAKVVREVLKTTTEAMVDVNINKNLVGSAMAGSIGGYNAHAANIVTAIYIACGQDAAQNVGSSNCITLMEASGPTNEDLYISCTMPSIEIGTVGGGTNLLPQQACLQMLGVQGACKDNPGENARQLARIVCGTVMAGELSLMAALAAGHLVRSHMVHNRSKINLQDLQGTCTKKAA
Briefly: In Vivo effect for the hypolipidemic activity on HMG-CoA reductase in CF1 mice after 16 days of oral administration at a dose of 20 mg/kg. In kind it is organism-based. Details: dose 20 mg/kg. Put shortly:
as §1

The target in data set [3] is T1, 3-hydroxy-3-methylglutaryl-coenzyme A reductase (Mus musculus). Briefly: In Vivo effect for the hypolipidemic activity on HMG-CoA reductase in CF1 mice after 16 days of oral administration at a dose of 40 mg/kg. In kind it is organism-based. Also noted: dose 40 mg/kg. Put shortly: as §1
Data set [4] deals with Mus musculus. The data set can be described thus: Compound was evaluated for the hypolipidemic activity in CF1 male mice at a dose of 40 mg/kg orally for Serum cholesterol at 9th day. It is filed as functional. To be noted: route oral. In a few lines: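 CF1 male mice received the agent orally in 1% CMC at 10–60 mg/kg per day. Tail-vein blood was taken on days 9 and 16. Serum cholesterol was measured by modified Liebermann–Burchard on duplicate 25-µL samples, and serum triglyceride on day 16 in duplicate 50-µL samples. Values are % of vehicle control, mean ± SD, N = 6; Student's t test.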

Data set [5] has as its target T2, Sterol O-acyltransferase 1 (Mus musculus) (UniProt Q61263).
T2 sequence (whole entry): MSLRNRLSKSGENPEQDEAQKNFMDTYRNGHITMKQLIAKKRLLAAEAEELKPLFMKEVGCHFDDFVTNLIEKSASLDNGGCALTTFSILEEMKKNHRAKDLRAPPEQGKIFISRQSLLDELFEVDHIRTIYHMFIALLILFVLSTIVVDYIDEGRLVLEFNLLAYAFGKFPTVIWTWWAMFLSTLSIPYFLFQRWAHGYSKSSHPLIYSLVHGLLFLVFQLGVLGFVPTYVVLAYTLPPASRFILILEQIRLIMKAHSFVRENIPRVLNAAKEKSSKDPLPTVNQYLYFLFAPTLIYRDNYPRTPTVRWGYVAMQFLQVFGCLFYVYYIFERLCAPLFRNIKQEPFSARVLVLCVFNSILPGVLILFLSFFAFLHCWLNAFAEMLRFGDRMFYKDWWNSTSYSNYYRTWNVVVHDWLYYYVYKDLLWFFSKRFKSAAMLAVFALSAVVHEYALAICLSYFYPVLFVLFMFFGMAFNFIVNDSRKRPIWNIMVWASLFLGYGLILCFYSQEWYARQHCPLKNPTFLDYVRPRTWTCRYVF
The data set can be described thus: In Vivo effect for the hypolipidemic activity on Acyl-COA cholesterol acyltransferase in CF1 mice after 16 days of oral administration at a dose of 60 mg/kg. It is filed as functional, organism-based. Also noted: dose 60 mg/kg. Put shortly:
as §1

In data set [6] the test system is Mus musculus. Briefly: In Vivo effect for the hypolipidemic activity on Hepatic lipoprotein lipase in CF1 mice after 16 days administered orally at a dose of 40 mg/kg. It is filed as functional. To be noted: route oral. In a few lines:
as §1

The species named for data set [7] is Mus musculus. Briefly: In Vitro evaluation for the CF1 liver enzyme activity on Mitochondrial citrate exchange at concentration 100 uM. In kind it is functional. Put shortly:
(§2)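 Mouse liver enzymes assayed in vitro on 10% homogenates of CF1 male mouse liver, with test drug added at 50–200 μM. Each enzyme follows a published procedure. Protein is measured by Lowry. Activity is given as % of untreated control (X ± SD, N = 6).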

For data set [8], the system named is Rattus norvegicus. The data set can be described thus: Compound was evaluated for the hypolipidemic activity at 20 mg/kg per day orally for 14 days on phospholipids content in rat VLDL. It is filed as functional. To be noted: route oral. In a few lines: (§3)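 Male Sprague–Dawley rats (~300 g) were dosed orally each day. Blood was drawn from the abdominal vein. Lipoprotein fractions (chylomicron, VLDL, LDL, HDL) were separated by the Hatch–Lees and Havel methods. Each fraction was assayed for cholesterol, triglyceride (enzymatic kit), neutral lipids, phospholipids and Lowry protein. Values are % of 1% CMC vehicle control, N = 6.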

The subject of data set [9] is Rattus norvegicus. The data set can be described thus: Compound was evaluated for the hypolipidemic activity at 20 mg/kg per day orally for 14 days on cholesterol content in rat small intestine. In kind it is functional. To be noted: route oral. In a few lines: (§4)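 Male Sprague–Dawley rats were dosed orally for 14 days. Liver, small intestine and a 24-h fecal collection were lipid-extracted. Extracts were assayed for cholesterol (modified Liebermann–Burchard), triglyceride (enzymatic kit), neutral lipids, phospholipids and protein. Values are % of 1% CMC vehicle control, mean ± SD, N = 6.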

For data set [10], the system named is Rattus norvegicus. Briefly: Compound was evaluated for the hypolipidemic activity at 20 mg/kg per day orally for 14 days on lipid content in rat liver. To be noted: route oral. It is filed as functional. Put shortly:
as §4

The subject of data set [11] is Rattus norvegicus. The data set can be described thus: Compound was evaluated for the hypolipidemic activity at 20 mg/kg per day orally for 14 days on triglycerides content in rat HDL. It is filed as functional. To be noted: route oral. Put shortly:
as §3

Data set [12] has as its system Rattus norvegicus. Briefly: Compound was evaluated for the hypolipidemic activity at 20 mg/kg per day orally for 14 days on triglycerides content in rat feces. It is filed as functional. To be noted: route oral. In a few lines: as §4
The species entered for data set [13] is Mus musculus. Briefly: In Vitro evaluation for the CF1 liver enzyme activity on phosphatidate phosphohydrolase at concentration 200 uM. In a few lines:
as §2

In data set [14] the test system is Mus musculus. The data set can be described thus: In Vivo effect for the hypolipidemic activity on phosphatidate phosphohydrolase in CF1 mice after 16 days administered orally at a dose of 10 mg/kg. It is filed as organism-based. Also noted: dose 10 mg/kg. Put shortly: as §1
Data set [15] has as its system Mus musculus. The data set can be described thus: In Vivo effect for the hypolipidemic activity on phosphatidate phosphohydrolase in CF1 mice after 16 days administered orally at a dose of 20 mg/kg. In kind it is organism-based. Details: dose 20 mg/kg. Put shortly: as §1

Cholesterol 7-alpha-hydroxylase (Cytochrome P450 7A1), sequence (Q64505 whole entry): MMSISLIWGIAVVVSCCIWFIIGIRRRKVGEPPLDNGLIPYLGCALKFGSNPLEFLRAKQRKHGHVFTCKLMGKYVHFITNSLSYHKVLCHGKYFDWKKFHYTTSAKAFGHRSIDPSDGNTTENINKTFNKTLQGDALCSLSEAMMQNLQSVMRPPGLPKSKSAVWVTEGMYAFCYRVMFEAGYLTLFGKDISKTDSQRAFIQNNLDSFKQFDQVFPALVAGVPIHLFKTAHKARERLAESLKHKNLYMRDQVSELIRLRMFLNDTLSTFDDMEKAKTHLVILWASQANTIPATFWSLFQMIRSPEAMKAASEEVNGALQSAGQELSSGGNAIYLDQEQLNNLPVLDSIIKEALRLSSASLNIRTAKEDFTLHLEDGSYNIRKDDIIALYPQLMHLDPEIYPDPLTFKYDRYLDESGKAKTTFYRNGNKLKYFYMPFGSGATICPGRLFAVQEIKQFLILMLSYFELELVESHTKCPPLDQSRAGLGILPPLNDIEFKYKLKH

Turning to `COc1ccc(C2C(=O)c3ccccc3C2=O)cc1` [ANISINDIONE], the activity at 384 h in data set [1] stood at 60%. Besides, the Control in data set [2] was found to be 114%; in data set [3], 114%; in the data set with Mus musculus [4] it was 79%; in data set [5], 48%; in the data set on Mus musculus [6] it was 89%; in the data set filed under Mus musculus [7], 38%. For the same molecule, the Control in the data set on Rattus norvegicus [8] is 128%; with Rattus norvegicus [9] it was 87%; in the data set with Rattus norvegicus [10], 98%; in the data set with Rattus norvegicus [11] it was 59%; in the data set on Rattus norvegicus [12] it was 118%; in the data set listed under Mus musculus [13] it was 11%. Also, the Control is 53% in the data set with Mus musculus [14] and 35% with Mus musculus [15].
